Published values from different studies.
Compare with care: the assays were run in different laboratories.
Target: Mitogen-activated protein kinase kinase kinase kinase 1 (MAP4K1, Homo sapiens, UniProt Q92918)

Structure (SMILES)	assay	conditions	endpoint	value
CC(=O)N1CCC(c2ccc(C(=O)NC(=N)N)cc2C(F)(F)F)CC1	cell-free assay, competition with immobilised ligand	1 µM	remaining binding	100%
Cc1sc(C(=O)NC2COC2)cc1-n1cc(NC(=O)Nc2c(F)cccc2Cl)cn1	enzyme activity, inhibitor	10 µM	remaining activity	99.2%
Cc1ccc(C(=O)Nc2ccc(CN3CCN(C)CC3)c(C(F)(F)F)c2)cc1C#Cc1cnc2cccnn12	enzyme activity, inhibitor	23.5 nM	remaining activity	8.5%
O=C(Nc1cnn(-c2csc(C(=O)NC3COC3)c2)c1)Nc1ccccc1Cl	enzyme activity, inhibitor	5 µM	remaining activity	132%
CCS(=O)(=O)c1cc2cc(C[C@](O)(CC(C)(C)c3ccc(F)cc3C(N)=O)C(F)(F)F)[nH]c2cn1	cell-free assay, competition with immobilised ligand	1 µM	remaining binding	100%
CC/C(=N\NC(=O)NCc1cccc(O)c1)c1ccc(O)c(C)c1O	enzyme activity, inhibitor	0.1 µM	inhibition	17.1%
CC(C)(O)[C@H]1CC[C@H](Nc2ccc3ncc(-c4cccc(C(F)(F)F)c4)n3n2)CC1	enzyme activity, inhibitor	1 µM	remaining activity	79.6%
COc1cc2nccc(Oc3ccc(NC(=O)c4c5n(n(-c6ccc(F)cc6)c4=O)CCCC5)cc3)c2cc1OC	enzyme activity, inhibitor	0.1 µM	inhibition	11%
Cc1ccc(C(=O)NCc2ccsc2)cc1C#Cc1cn(C(C)C)c2ncnc(N)c12	enzyme activity, inhibitor	1 µM	activity vs control	85%
CN1CC(Oc2cnc(C#N)cc2-c2ccn3nc(NC(=O)C4CC4)cc3c2)C1	enzyme activity, inhibitor	1 µM	inhibition	4%
Nc1ncnc2occ(-c3ccc(NC(=O)Nc4cc(C(F)(F)F)ccc4F)cc3)c12	cell-free assay, inhibitor	20 µM	remaining signal	0.7%
COc1cc(Cl)c(C(=O)N[C@@H](CN[C@H]2CC[C@@H](N)CC2)Cc2ccc(C#N)cc2)cc1-c1ccc(CN[C@H](C)c2ccc(C)cc2)o1	enzyme activity, inhibitor	1 µM	remaining activity	96%
